Screens deposited in PubChem by several laboratories.
Most compounds without a hit are left out; they make up all but 4.7% or so of the library.
MrgX1 allo act – allosterically activates human MrgX1 receptor signaling; Q96LB2; MrgX1-HEK293, Fluo-4 calcium flux, FDSS; hits give high values; B-score at 10 µM; hit rate 0.63% among 310,000; AID 588675;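 active = plate-corrected calcium response at least 3 library SD above typical, normal starting fluorescence, not activating the receptor alone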;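 also: compound read alongside a low EC10 to EC30 dose of BAM8-22 agonist; peak minus trough fluorescence over baseline measured at the second addition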
Target sequence (Q96LB2 whole entry, looked up): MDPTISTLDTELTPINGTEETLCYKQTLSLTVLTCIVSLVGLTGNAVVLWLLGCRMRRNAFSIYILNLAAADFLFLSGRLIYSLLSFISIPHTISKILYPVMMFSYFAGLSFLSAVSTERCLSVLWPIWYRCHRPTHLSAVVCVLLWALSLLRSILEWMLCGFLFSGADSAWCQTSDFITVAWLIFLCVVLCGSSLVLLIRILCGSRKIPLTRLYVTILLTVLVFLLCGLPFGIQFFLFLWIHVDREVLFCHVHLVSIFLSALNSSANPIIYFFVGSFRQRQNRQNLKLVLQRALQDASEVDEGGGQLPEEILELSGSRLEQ
RGS4 pot – RGS4 potentiation or activation; HEK293 M3R/inducible RGS4, carbachol calcium flux Fluo4; hits give low values; hit rate 0.92% among 310,000; B-score at 10 µM;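 active = B-score of the integrated calcium signal more than 4 SD below the library mean, with starting fluorescence not abnormally high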;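 also: negative B-score means reduced calcium response which marks RGS4 activation or potentiation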
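Material: Inducible-RGS4 HEK293 cells carrying M3 receptor; also added: carbachol at ECmax as muscarinic agonist stimulus; incubation: compound preincubation 20 min at room temperature before agonist; signal: Fluo4-AM (2 µM) calcium-flux fluorescence, kinetic read; measure: integrated calcium ratio converted to B score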
KCC2 mod – modulates chloride dependent transport by human KCC2 | hit rate 2.2% among 190,000 | Q9H2X9 | AID 1456 | KCC2 cells, thallium flux FluoZin-2 fluorescence | B-score of Tl+ flux slope (higher = more flux/activation; lower = inhibition) at 10 µM;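 active = thallium flux slope and its plate-corrected score both differing from the plate sample mean at a set confidence after two filtering rounds, in either direction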;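 also: slope of fluorescence scaled to starting intensity during 10 to 20 s after thallium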
MrgX1 antag – antagonists of human MrgX1 receptor. hit rate 1.3% among 310,000. MRGX1-HEK293 calcium flux, Fluo-4, BAM8-22 antagonism; hits give low values. B-score at 10 µM. Q96LB2;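 active = calcium-response B-score plate-corrected more than 3 library SD below zero, starting fluorescence within 5 deviations, no agonist response on first addition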;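 also: peak minus trough fluorescence over baseline after final BAM8-22 challenge near maximal dose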
RGS4 inh – human RGS4 inhibition. HEK293 M3R/RGS4 inducible, Fluo-4 calcium flux; hits give high values; triggered by carbachol at its EC20. B-score at 10 µM. hit rate 0.45% among 310,000;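 active = B-score, a plate-corrected calcium signal, over three deviations above library mean, with baseline fluorescence within five deviations of library mean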;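 also: RGS4 expression induced by doxycycline in cells with stable M3 receptor; B-score is computed from the integrated fluorescence ratio over baseline after carbachol; higher B-score means a larger calcium signal and so more RGS4 inhibition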
Target sequence (P49798 whole entry, looked up): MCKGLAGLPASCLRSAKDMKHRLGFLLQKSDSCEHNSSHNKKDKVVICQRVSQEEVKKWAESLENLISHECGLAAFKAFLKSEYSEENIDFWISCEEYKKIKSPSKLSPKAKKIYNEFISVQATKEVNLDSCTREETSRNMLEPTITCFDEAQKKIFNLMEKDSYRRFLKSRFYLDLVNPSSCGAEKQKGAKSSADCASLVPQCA
MrgX1 ag – agonists of human MrgX1 receptor. B-score at 10 µM. MrgX1-HEK293 cells, Fluo-4 calcium fluorescence, agonist mode; hits give high values. AID 588627. hit rate 0.44% among 310,000;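 active = calcium response B-score plate-corrected fluorescence ratio at least 3 library SD, with starting fluorescence B-score inside 5 SD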
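Test system: HEK293 cells stably expressing human MrgX1 receptor; Input: fifteen thousand cells per well; Dosing: compound delivered in addition one of three; Schedule: overnight seeding, then 1 h dark dye loading; Technique: Fluo-4 NW calcium fluorescence; Measure: B-scored fluorescence response ratio; Controls: positive and negative controls per plate.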
KCC2 sec1 – confirmation of human KCC2 transport modulators. shares compounds with KCC2 mod. HEK293-KCC2, thallium flux, FluoZin2 fluorescence; hits give high values. normalised thallium flux (F/F0 slope) at 10 µM. hit rate 15% among 3,700. AID 1713;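 active = thallium flux slope above the same plate's solvent-only control mean plus 3 SD; inconclusive = the two replicate wells disagree; inactive = no significant difference from solvent-only control wells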
KCC2 bumet counter – thallium flux persisting under bumetanide in KCC2 cells, counter-screen secondary assay. shares compounds with KCC2 mod. HEK293-KCC2 + bumetanide/ouabain, thallium flux FluoZin2; hits give high values. normalized thallium flux at 10 µM. hit rate 49% among 3,700. AID 1714;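 active = thallium entry rate above the same plate's blocked-transporter control wells by more than 3 SD; inconclusive = the two repeat wells disagree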;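 also: raw slope of fluorescence over initial fluorescence between 10 and 20 s after thallium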
KCC2 sec2 – KCC2 (human) modulation, second secondary assay | shares compounds with KCC2 mod | HEK293-KCC2, thallium flux FluoZin2 fluorescence; actives lie on both sides; F/F0 rise rate, 10–20 s post-thallium | normalized thallium flux at 10 µM | hit rate 23% among 3,700;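 active = thallium flux slope more than 3 SD above or below the plate's solvent-only control mean, mostly below; inconclusive = the two repeat wells disagreed; inactive = no significant shift from solvent-only controls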
HEK293 Tl flux – acts in parental HEK cells, KCC2 counter-screen; shares compounds with KCC2 mod; HEK293 parental cells, thallium flux FluoZin2, ouabain; baseline-ratio fluorescence slope, 10–20 s after thallium; thallium flux rate (normalised fluorescence) at 10 µM; hit rate 46% among 3,700;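 active = thallium flux rate significantly above the same plate's solvent-only control wells, beyond their mean plus 3 SD; inconclusive = the two replicate wells gave conflicting results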
KCC2 ouabain – confirmation of human KCC2 modulators with ouabain; AID 1717; shares compounds with KCC2 mod; hit rate 48% among 3,700; raw Tl+ flux slope (below DMSO = inhibition, above = activation) at 10 µM; HEK293-KCC2, thallium flux FluoZin2 fluorescence; bidirectional: low = inhibitor, high = activator;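 active = thallium flux slope beyond 3 SD from same-plate DMSO control mean in most replicates, usually higher, sometimes lower; inconclusive = repeat tests gave conflicting results; inactive = no significant difference from controls in most replicates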;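 also: slope of initial-normalized fluorescence between seconds 10 and 20 after thallium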
HEK counter2 – acts in parental HEK cells, second KCC2 counter-screen | shares compounds with KCC2 mod | HEK293 parental, thallium flux FluoZin-2 fluorescence slope | thallium flux slope at 10 µM | hit rate 33% among 3,700;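 active = thallium flux slope above the same plate's solvent-control mean plus 3 SD in both duplicate wells; inconclusive = duplicate wells that disagreed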;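 also: run without ouabain in cells lacking the KCC2 cotransporter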
Hits are given with their value; n = inactive; u = inconclusive; x = not tested or not shown.

SMILES	MrgX1 allo act	RGS4 pot	KCC2 mod	MrgX1 antag	RGS4 inh	MrgX1 ag	KCC2 sec1	KCC2 bumet counter	KCC2 sec2	HEK293 Tl flux	KCC2 ouabain	HEK counter2
O=C(NCC1CCCN(C(=O)Cc2ccccc2Cl)C1)c1ccc(F)cc1 (configuration not stated)	n	n	x	n	n	n	x	x	x	x	x	x
COc1cc(OC)cc(C(=O)NC(=S)N2CCCCCC2)c1	n	n	74	n	n	n	0.034	0.11	0.04	0.062	0.083	0.021
CC1CCC(NC(=O)CCS(=O)(=O)c2ccc3c(c2)oc(=O)n3C)CC1 (configuration not stated)	n	n	x	n	n	n	x	x	x	x	x	x
O=C(Nc1ccc(F)c(F)c1)C1=COCCO1	n	n	x	n	n	n	x	x	x	x	x	x
C=CCn1c(O)c(N=NC(=S)Nc2ccccc2F)c2cc(S(=O)(=O)N3CCOCC3)ccc21	n	n	64	n	n	n	0.018	0.05	n	0.056	0.049	0.02
O=C1c2ccccc2NC(c2ccc(Cl)cc2Cl)N1O (configuration not stated)	n	n	3.8	n	n	n	n	0.021	n	0.0095	n	n
CCc1cc(-c2n[nH]c(=S)n2Cc2ccccc2)cs1	n	n	15	n	n	n	n	0.02	n	0.016	u	0.011
CC(=O)Nc1sc(-c2ccc(Cl)cc2)nc1-c1ccccc1	n	n	7.3	n	n	n	0.019	0.055	n	0.0092	n	n
Cc1c(Cl)cccc1NC(=S)N=Nc1c(O)n(CN2CCOCC2)c2ccccc12	n	n	48	n	n	n	0.016	0.052	n	0.038	0.056	0.013
CCCCOC(=O)Nc1ccc(S(=O)(=O)Nc2onc(C)c2C)cc1	n	n	x	n	n	n	x	x	x	x	x	x
COc1ccc(OCCNc2cc(N3CCOCC3)ccc2[N+](=O)[O-])cc1	n	n	-4.74	n	n	n	n	n	n	n	n	n
O=C(O)c1cc([N+](=O)[O-])ccc1NCc1ccccc1Cl	n	n	-4.5	n	n	n	u	0.0056	0.022	u	0.011	n
C/C(=N\O)C(=O)Nc1ccccc1	n	n	n	n	n	n	x	x	x	x	x	x
Oc1c(Br)cc(Br)cc1/C=N/NC(=S)N[C@H]1CC2C=CC1C2 (some centres not stated)	n	n	4.8	n	n	n	n	0.014	n	0.01	u	n
O=C(c1cc(COc2ccc(F)cc2Cl)on1)N1CCC(c2ccncc2)CC1	n	n	-6.27	n	n	n	n	n	n	n	0.0143	n
CC1CCCN(C(=O)c2ccc3c(=O)n(C4CCCC4)c(=S)[nH]c3c2)C1 (configuration not stated)	n	n	15.5	n	n	n	n	0.0248	u	0.0224	u	n
O=C(NC(=S)Nc1ccc(N2CCOCC2)c(Cl)c1)c1cccs1	n	n	x	n	n	n	0.025	0.058	u	0.017	0.028	0.017
O=C(NNC(=S)Nc1ccc(Cl)cc1)c1ccccc1OC(F)F	n	n	5.2	n	n	n	n	0.023	n	0.02	0.029	0.013
CCCCCCCCCCC(=O)NNC(=O)c1c(O)c2ccccc2n(CC)c1=O	n	n	5.2	n	n	n	n	0.015	n	0.0099	n	n
Cc1ccc(S(=O)(=O)c2nc(S(C)(=O)=O)sc2N2CCCCC2C)cc1 (configuration not stated)	n	n	x	n	n	n	x	x	x	x	x	x
CC(=O)N(Cc1ccccc1)Cc1nc2sc(C)c(C)c2c(=O)[nH]1	n	n	n	n	n	n	x	x	x	x	x	x
O=C(CSc1ncccn1)N/N=C/c1cccs1	n	n	4.5	n	n	n	n	n	n	n	n	n
COc1ccc(N2CCN(C(=O)COC(=O)CCOc3ccc(C)cc3)CC2)cc1	n	n	x	n	n	n	x	x	x	x	x	x
COc1ccc(CCNC(=O)C2CCN(S(C)(=O)=O)CC2)cc1	n	n	-3.4	n	n	n	n	n	n	n	n	n
COc1ccc(CCNC(=O)CN(CCc2ccccc2)S(C)(=O)=O)cc1OC	n	n	n	n	n	n	x	x	x	x	x	x
SMILES	MrgX1 allo act	RGS4 pot	KCC2 mod	MrgX1 antag	RGS4 inh	MrgX1 ag	KCC2 sec1	KCC2 bumet counter	KCC2 sec2	HEK293 Tl flux	KCC2 ouabain	HEK counter2
O=c1cc(CSc2nnc(Nc3ccccc3F)s2)nc2sccn12	n	n	n	n	n	n	x	x	x	x	x	x
O=C(Nc1nc(-c2ccc3c(c2)OCCO3)cs1)C1CCCC1	n	n	n	n	n	n	x	x	x	x	x	x
CCN(CC)c1c([N+](=O)[O-])c(=O)n(CC)c2ccccc12	n	n	-4.55	n	n	n	n	0.00308	n	0.00451	0.0166	0.00756
Cc1ccc(C(=O)CSc2ncnc3sc4c(c23)CCC(C)C4)cc1 (configuration not stated)	x	n	4.2	x	n	x	u	0.037	n	u	u	n
CCOc1ccc(-c2nnc3n2N=C(c2ccc(OC)cc2)CS3)cc1	n	n	x	n	n	n	x	x	x	x	x	x
CCC(Sc1ccc(C(=O)O)cc1)C(=O)O (configuration not stated)	n	n	n	n	n	n	x	x	x	x	x	x
COc1ccc(NS(=O)(=O)c2ccc3c(c2)N(C(C)=O)CC(C)S3)c(OC)c1 (configuration not stated)	n	n	x	n	n	n	x	x	x	x	x	x
COc1cccc(CN(C)C(=O)c2cc(COc3c(F)cccc3F)on2)c1	n	n	x	n	n	n	n	n	0.025	u	0.014	n
Cc1ccc(OCCCn2c(=O)sc3ccccc32)cc1	n	n	5.8	n	n	n	n	n	n	n	n	u
Cc1onc(-c2c(Cl)cccc2Cl)c1C(=O)NC(=S)N1CCOCC1	n	n	8.58	n	n	n	0.011	0.0186	n	0.0119	u	n
CCOc1cc(CNn2nnnc2N)cc(Cl)c1OCC(=O)NC(C)(C)C	n	n	n	n	n	n	n	n	n	n	n	n
